According to ChEMBL document CHEMBL4610127, “Novel Autotaxin Inhibitor for the Treatment of Idiopathic Pulmonary Fibrosis: A Clinical Candidate Discovered Using DNA-Encoded Chemistry” (J Med Chem, 2020):
≈ marks a conversion by molar mass, not a printed value. Calls of active or inactive are those of the source. No cut-off for these calls is given here.

Tests used:
[1] = Cmax in rat at 5 mg/kg, po; assay type: ADME, organism-based; design: dose 5 mg/kg, route oral; conditions: in vivo
[2] = target: T1, Voltage-gated inwardly rectifying potassium channel KCNH2 (Homo sapiens, UniProt Q12809); assay: Inhibition of human ERG by GLP based assay
[3] = target: T2, Ectonucleotide pyrophosphatase/phosphodiesterase family member 1 (Homo sapiens, UniProt P22413); assay: Inhibition of ENPP1 (unknown origin)
T2 sequence (P22413 whole entry): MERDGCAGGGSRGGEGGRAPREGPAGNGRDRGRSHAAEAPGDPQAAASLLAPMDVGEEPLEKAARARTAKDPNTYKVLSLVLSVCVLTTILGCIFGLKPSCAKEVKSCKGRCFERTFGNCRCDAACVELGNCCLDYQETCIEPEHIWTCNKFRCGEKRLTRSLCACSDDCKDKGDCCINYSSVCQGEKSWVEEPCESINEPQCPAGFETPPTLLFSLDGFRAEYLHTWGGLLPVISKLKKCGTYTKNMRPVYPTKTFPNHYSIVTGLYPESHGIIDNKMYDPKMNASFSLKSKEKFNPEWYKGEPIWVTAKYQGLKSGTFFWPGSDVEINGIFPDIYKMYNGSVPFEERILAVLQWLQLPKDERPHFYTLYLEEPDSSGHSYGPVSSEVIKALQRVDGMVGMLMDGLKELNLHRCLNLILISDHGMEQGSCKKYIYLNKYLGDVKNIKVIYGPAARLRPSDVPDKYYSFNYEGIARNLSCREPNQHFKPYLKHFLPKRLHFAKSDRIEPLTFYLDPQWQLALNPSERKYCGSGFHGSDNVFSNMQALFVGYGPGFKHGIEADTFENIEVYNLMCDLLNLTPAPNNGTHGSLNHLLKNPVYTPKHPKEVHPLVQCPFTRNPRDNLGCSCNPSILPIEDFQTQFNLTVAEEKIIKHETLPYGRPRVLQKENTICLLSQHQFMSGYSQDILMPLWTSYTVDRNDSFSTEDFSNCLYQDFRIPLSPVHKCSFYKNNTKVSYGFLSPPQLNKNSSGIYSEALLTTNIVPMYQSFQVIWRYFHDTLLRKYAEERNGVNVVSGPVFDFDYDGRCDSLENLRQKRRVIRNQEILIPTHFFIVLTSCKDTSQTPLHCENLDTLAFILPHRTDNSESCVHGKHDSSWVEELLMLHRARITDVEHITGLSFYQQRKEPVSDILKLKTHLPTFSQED

[4] = target: Lysophosphatidic acid receptor 1 (Homo sapiens, UniProt Q92633); assay: Inhibition of LPAR1 (unknown origin)
Cytochrome P450 2C9 = Cytochrome P450 2C9 (Homo sapiens, UniProt P11712); assay: Inhibition of CYP2C9 (unknown origin); assay type: ADME
[5] = AUClast in mouse at 10 mg/kg, po; assay type: ADME, organism-based; design: dose 10 mg/kg, time 0 - last, route oral; conditions: in vivo
[6] = Clearance in mouse at 1 mg/kg, iv; assay type: ADME, organism-based; conditions: in vivo
Autotaxin [7] = target: T3, Autotaxin (Homo sapiens, UniProt Q13822); assay: Potency index, ratio of IC50 for GLPG1690 to IC50 for test compound for inhibition of autotaxin in human plasma assessed as reduction in LPA (18:2) production incubated for 2 hrs LC-MS-/MS analysis; assay type: cell-free
Autotaxin [8] = target: Autotaxin (Mus musculus, UniProt Q9R1E6); assay: Inhibition of autotaxin in mouse plasma assessed as reduction in LPA (18:2) production incubated for 2 hrs LC-MS-/MS analysis; assay type: cell-free
Mus musculus [9] = assay: Anti-fibrotic activity in C57BL/6 mouse model of bleomycin-induced lung fibrosis assessed as reduction in hydroxyproline levels at 100 to 300 mg/kg, po BID for 21 days dosed 7 days after bleomycin treatment; assay type: functional, organism-based
Method in brief: (§1)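 Mice given oral BID doses (30, 100 or 300 mg/kg) starting seven days after bleomycin. Killed 21 days after bleomycin; lung fibrosis scored by hydroxyproline in one group. GLPG1690 at 30 and 100 mg/kg BID as control. Medians and p-values against bleomycin + vehicle.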

[10] = target: T1, Voltage-gated inwardly rectifying potassium channel KCNH2; assay: Inhibition of human ERG by manual patch clamp assay
[11] = Half life in mouse at 1 mg/kg, iv; assay type: ADME, organism-based; conditions: in vivo
Mus musculus [12] = assay: Anti-fibrotic activity in C57BL/6 mouse model of bleomycin-induced lung fibrosis assessed as reduction in hydroxyproline levels at 100 to 300 mg/kg, po BID dosed until day 21 starting one day prior to bleomycin treatment; assay type: functional, organism-based
Method in brief: (§2)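 Mice given oral BID doses (30, 100 or 300 mg/kg) starting one day before bleomycin. Killed 21 days after bleomycin; lung fibrosis scored by hydroxyproline in one group. GLPG1690 at 30 and 100 mg/kg BID as control. Hydroxyproline plotted per mouse; medians and p-values against bleomycin + vehicle.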

Mus musculus [13] = assay: Anti-fibrotic activity in C57BL/6 mouse model of bleomycin-induced lung fibrosis assessed as reduction in hydroxyproline levels at 30 to 300 mg/kg, po BID dosed until day 21 starting one day prior to bleomycin treatment; assay type: functional; conditions: C57BL/6, po, read-out: MED; method in brief: as §2
Mus musculus [14] = assay: Anti-fibrotic activity in C57BL/6 mouse model of bleomycin-induced lung fibrosis assessed as reduction in hydroxyproline levels at 30 mg/kg, po BID for 21 days dosed 7 days after bleomycin treatment; assay type: functional, organism-based; method in brief: as §1
[15] = Time above IC90 in mouse at 30 mg/kg, po; assay type: ADME, organism-based; conditions: in vivo
Autotaxin [16] = target: T3, Autotaxin; assay: Inhibition of C-terminal FLAG-tagged human autotaxin expressed in Freestyle 293 cells assessed as reduction in choline release from LPC 16:0 pre-incubated for 10 mins before LPC addition and measured after 1 hr by choline oxidase/HRP coupled assay; assay type: cell-based
Cytochrome P450 2D6 = Cytochrome P450 2D6 (Homo sapiens, UniProt P10635); assay: Inhibition of CYP2D6 (unknown origin); assay type: ADME
[17] = Thermodynamic solubility in pH 7.4 buffer; assay type: physicochemical; conditions: read-out: Therm_solubility
[18] = AUClast in rat at 5 mg/kg, po; assay type: ADME, organism-based; design: dose 5 mg/kg, route oral, time 0 - last; conditions: in vivo
[19] = Volume of distribution at steady state in mouse at 1 mg/kg, iv; assay type: ADME, organism-based; conditions: in vivo, read-out: Vdss
[20] = target: Lysophosphatidic acid receptor 2 (Homo sapiens, UniProt Q9HBW0); assay: Inhibition of LPAR2 (unknown origin)
Autotaxin [21] = target: T3, Autotaxin; assay: Inhibition of autotaxin in human plasma assessed as reduction in LPA (18:2) production incubated for 2 hrs LC-MS-/MS analysis; assay type: cell-free
[22] = Oral bioavailability in mouse at 10 mg/kg; assay type: ADME, organism-based; conditions: in vivo
[23] = Half life in human liver microsomes; assay type: ADME, Microsome
[24] = Volume of distribution at steady state in rat at 1 mg/kg, iv; assay type: ADME, organism-based; conditions: in vivo, read-out: Vdss
[25] = Half life in dog at 1 mg/kg, iv; assay type: ADME, organism-based, Canis lupus familiaris; conditions: in vivo
[26] = Half life in dog at 1 mg/kg, po; assay type: ADME, organism-based, Canis lupus familiaris; conditions: in vivo
[27] = Oral bioavailability in rat at 5 mg/kg; assay type: ADME, organism-based; conditions: in vivo
[28] = AUClast in dog at 1 mg/kg, po; assay type: ADME, organism-based, Canis lupus familiaris; design: dose 1 mg/kg, time 0 - last, route oral; conditions: in vivo
[29] = Volume of distribution at steady state in dog at 1 mg/kg, iv; assay type: ADME, organism-based, Canis lupus familiaris; conditions: in vivo, read-out: Vdss

T1 sequence (Q12809 whole entry): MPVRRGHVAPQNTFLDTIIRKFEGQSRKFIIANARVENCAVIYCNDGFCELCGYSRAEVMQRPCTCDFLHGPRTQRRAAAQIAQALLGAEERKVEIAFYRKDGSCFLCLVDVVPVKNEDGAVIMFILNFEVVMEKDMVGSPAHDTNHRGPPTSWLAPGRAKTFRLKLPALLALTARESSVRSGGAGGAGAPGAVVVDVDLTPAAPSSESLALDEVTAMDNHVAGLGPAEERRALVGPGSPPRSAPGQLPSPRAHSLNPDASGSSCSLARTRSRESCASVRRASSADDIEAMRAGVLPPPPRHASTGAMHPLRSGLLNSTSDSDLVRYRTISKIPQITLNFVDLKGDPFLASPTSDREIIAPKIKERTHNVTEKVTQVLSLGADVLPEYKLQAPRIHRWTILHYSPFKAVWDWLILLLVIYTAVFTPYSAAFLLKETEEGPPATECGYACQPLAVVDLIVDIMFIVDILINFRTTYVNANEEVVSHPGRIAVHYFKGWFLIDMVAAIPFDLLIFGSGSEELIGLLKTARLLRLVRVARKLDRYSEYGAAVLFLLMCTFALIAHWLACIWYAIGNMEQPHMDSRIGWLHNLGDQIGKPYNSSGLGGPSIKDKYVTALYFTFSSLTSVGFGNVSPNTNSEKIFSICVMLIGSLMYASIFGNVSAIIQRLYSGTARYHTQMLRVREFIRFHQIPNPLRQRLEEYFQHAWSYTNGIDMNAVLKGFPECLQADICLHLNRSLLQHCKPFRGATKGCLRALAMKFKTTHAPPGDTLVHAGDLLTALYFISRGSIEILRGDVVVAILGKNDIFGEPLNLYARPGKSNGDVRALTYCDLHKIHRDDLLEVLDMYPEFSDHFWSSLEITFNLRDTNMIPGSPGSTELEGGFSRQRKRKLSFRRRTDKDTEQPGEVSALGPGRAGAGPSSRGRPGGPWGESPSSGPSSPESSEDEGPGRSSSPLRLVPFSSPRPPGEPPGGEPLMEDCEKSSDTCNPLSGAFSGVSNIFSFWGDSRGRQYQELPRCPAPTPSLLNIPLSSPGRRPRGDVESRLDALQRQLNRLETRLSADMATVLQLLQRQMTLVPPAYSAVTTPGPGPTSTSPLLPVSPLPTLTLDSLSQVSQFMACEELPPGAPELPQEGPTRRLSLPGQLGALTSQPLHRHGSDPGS
Cytochrome P450 2D6, sequence (P10635 whole entry): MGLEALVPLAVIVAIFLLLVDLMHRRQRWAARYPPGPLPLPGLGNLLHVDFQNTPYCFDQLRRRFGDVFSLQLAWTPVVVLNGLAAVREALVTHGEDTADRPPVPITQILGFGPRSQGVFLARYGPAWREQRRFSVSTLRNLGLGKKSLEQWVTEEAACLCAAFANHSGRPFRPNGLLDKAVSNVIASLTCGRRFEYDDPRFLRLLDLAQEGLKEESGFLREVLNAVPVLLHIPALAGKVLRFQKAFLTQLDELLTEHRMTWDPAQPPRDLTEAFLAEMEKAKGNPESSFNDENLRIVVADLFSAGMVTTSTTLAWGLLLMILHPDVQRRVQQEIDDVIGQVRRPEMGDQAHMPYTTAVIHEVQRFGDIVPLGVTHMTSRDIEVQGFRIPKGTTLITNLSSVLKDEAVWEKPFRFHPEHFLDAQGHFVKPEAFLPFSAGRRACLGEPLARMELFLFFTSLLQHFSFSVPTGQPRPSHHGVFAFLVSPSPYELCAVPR
Cytochrome P450 2C9, sequence (P11712 whole entry): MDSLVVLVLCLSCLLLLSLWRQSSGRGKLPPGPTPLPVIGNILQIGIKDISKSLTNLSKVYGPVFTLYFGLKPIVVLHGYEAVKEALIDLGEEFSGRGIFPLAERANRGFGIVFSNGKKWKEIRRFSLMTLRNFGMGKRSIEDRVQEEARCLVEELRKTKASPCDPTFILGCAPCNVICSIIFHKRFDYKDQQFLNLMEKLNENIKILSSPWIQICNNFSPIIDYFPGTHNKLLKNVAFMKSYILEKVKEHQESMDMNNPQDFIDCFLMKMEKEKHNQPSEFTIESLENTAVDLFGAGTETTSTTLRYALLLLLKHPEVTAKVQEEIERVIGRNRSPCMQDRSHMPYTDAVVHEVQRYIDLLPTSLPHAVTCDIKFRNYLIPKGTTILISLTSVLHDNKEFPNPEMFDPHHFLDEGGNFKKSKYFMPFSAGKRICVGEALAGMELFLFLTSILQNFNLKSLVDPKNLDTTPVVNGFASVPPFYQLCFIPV
Lysophosphatidic acid receptor 2, sequence (Q9HBW0 whole entry): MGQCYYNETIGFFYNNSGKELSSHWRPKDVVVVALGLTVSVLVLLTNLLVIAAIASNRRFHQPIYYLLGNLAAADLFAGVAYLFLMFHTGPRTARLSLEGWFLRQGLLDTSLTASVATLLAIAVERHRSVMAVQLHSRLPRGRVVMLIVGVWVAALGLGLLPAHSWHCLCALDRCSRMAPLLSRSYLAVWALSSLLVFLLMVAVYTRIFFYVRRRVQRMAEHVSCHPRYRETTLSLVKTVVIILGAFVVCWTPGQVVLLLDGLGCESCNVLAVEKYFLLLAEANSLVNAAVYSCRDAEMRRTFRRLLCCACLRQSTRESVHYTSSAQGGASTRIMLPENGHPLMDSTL
Lysophosphatidic acid receptor 1, sequence (Q92633 whole entry): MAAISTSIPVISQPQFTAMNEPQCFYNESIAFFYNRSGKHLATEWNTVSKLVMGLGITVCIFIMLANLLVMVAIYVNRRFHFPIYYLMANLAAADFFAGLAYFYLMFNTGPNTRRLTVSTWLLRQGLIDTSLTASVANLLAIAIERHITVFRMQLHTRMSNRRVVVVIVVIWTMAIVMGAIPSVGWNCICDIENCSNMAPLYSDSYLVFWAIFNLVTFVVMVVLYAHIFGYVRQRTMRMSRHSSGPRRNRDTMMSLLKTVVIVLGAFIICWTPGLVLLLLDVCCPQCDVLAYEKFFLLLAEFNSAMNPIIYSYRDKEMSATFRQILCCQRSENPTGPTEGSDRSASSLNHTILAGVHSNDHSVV

Compound: CC(C)[C@@H](NC(=O)c1cc(C(F)(F)F)ccc1F)C(=O)N1CCC2(CC1)C(=O)N(C)C(=O)N2c1ccc2[nH]ncc2c1
- Cmax [1]: 160 ng/mL
- IC50 [2]: > 50 µM
- IC50 [3]: > 10 µM
- IC50 [4]: > 10 µM
- IC50 (Cytochrome P450 2C9): 10.4 µM
- AUC(0-t) [5]: 2590 ng·h/mL
- clearance [6]: 54 mL/min/kg
- Ratio IC50 (Autotaxin [7]): 20
- IC50 (Autotaxin [8]): 0.007 µM
- Activity (Mus musculus [9]): Active
- IC50 [10]: > 50 µM
- half-life [11]: 0.57 h
- Activity (Mus musculus [12]): Active
- minimal effective dose (Mus musculus [13]): 30 mg/kg
- Activity (Mus musculus [14]): inactive
- Time [15]: 12 h
- IC50 (Autotaxin [16]): 0.055 µM
- IC50 (Cytochrome P450 2D6): > 50 µM
- solubility thermodynamic [17]: 452 µM (≈ 266 µg/mL)
- AUC(0-t) [18]: 518 ng·h/mL
- Vd [19]: 1.38 L/kg
- IC50 [20]: > 10 µM
- IC50 (Autotaxin [21]): 0.014 µM
- bioavailability [22]: 81%
- half-life [23]: 8.88 h
- Vd [24]: 1.98 L/kg
- half-life [25]: 4.1 h
- half-life [26]: 4.2 h
- bioavailability [27]: 24%
- AUC(0-t) [28]: 3080 ng·h/mL
- Vd [29]: 0.655 L/kg
